E-selectin induc – induces E-selectin expression in human endothelial cells; HUVEC E-selectin immunofluorescence imaging; normalized: neutral wells 0, TNF-alpha wells 100; AID 686992; 0.37% of 260,000 active; activation, % at 7.58 µM; P16581;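 active = mean E-selectin-positive cell signal at least 10% of the positive control, reached in at least 60% of replicates, without over 20% cell loss; inconclusive = no rule given, readout overlaps actives, possibly toxicity-flagged; inactive = the rest, including those meeting only one limit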
Target sequence (P16581 whole entry, looked up): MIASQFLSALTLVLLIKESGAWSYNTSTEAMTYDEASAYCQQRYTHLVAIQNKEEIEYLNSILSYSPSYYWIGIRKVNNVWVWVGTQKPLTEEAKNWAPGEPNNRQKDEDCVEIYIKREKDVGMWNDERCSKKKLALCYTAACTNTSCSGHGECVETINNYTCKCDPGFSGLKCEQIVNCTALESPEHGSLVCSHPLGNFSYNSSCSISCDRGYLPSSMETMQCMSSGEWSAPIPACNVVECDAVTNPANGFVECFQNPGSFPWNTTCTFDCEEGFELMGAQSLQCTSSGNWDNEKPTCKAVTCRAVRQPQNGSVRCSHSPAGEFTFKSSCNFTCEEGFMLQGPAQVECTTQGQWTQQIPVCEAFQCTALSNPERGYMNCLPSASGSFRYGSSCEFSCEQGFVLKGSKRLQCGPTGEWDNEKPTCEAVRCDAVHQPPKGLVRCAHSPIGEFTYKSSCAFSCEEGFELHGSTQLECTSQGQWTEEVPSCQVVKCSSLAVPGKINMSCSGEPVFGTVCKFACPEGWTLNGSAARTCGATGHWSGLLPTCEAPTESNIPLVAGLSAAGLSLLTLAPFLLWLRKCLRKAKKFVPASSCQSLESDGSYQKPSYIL
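material = human umbilical vein endothelial cells (HUVEC), E-selectin induction | quantity = 3,000 cells/well | medium = EGM-2 growth medium on 0.1% gelatin-coated wells | technique = immunofluorescence imaging | read-out basis = % PE-positive cells | control set = TNF-alpha positive control, DMSO neutral control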
C2C12 statin – suppressors of simvastatin-induced myotoxicity in C2C12 myotubes | ATP luminescence, 48 h; scaled: DMSO 0, geranylgeraniol control 100 | rescue of ATP level, % at 7.49 µM | 0.78% of 330,000 active | AID 602340;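 active = mean ATP rescue above about 67%, or every replicate alone reaching that limit, limit read from the data, passing the limit was not always enough; inconclusive = no clear call, values can overlap the other calls; inactive = mean under the limit and some replicate under it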;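 also: myotubes were challenged with 10 µM simvastatin during compound exposure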
DENV2 CPE – protects cells from dengue virus 2 cytopathic effect | CPE inhibition, % at 9.99 µM | DENV2-infected cells, cytopathic effect rescue, plate reader | 1.7% of 350,000 active | AID 651640; in the data active = CPE inhibition above about 20%, passing the limit was not always enough; inconclusive = no clear call, values can overlap the other calls; tested in BHK-21 cells;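 also: 0% = median of neutral control wells and 100% = median of positive control wells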
Starred values were filed as active, the others as inactive; ! = not active in a repeat. This is a sample that favours compounds with a hit; in the whole collection about 2.2% have one here.

How did O=C(O)C1CSC(c2coc3ccccc3c2=O)N1 (configuration not stated) do in these assays?
E-selectin induc: 3; DENV2 CPE: -6

What do the screens show for `CCN1[C@@H]2c3ccc(C4=CCCCC4)c(=O)n3C[C@H]1[C@H](CO)[C@H]2C(=O)N1CCc2ccccc2C1`?
E-selectin induc: 0; C2C12 statin: -42; DENV2 CPE: -2

Results for CNC[C@@H]1Oc2c(NC(=O)Nc3ccc(OC)cc3)cccc2C(=O)N([C@H](C)CO)C[C@H]1C ?
E-selectin induc: 0; C2C12 statin: -1; DENV2 CPE: 1

What do the screens show for `CC(C)NC(=O)Nc1ccc2c(c1)C(=O)N([C@H](C)CO)C[C@@H](C)[C@H](CN(C)S(=O)(=O)c1cccs1)OCCCC[C@@H](C)O2`?
DENV2 CPE: 11

What do the screens show for `O=C(N[C@H]1CC[C@@H](CCNS(=O)(=O)c2ccc(F)cc2)O[C@H]1CO)C1CCOCC1`?
E-selectin induc: 0; C2C12 statin: -13; DENV2 CPE: 38*

How did C[C@@H]1CCCCO[C@H](CN(C)S(=O)(=O)c2cccs2)[C@H](C)CN([C@@H](C)CO)C(=O)c2cc(NC(=O)c3ccccc3)ccc2O1 do in these assays?
E-selectin induc: 0; DENV2 CPE: 3

Results for O=C(CCSc1nc(-c2ccco2)cc(C(F)(F)F)n1)Nc1ccc2c(c1)OCO2 ?
C2C12 statin: 96*

How did C/C=C/c1ccc2c(c1)[C@H]1[C@H](CCN1Cc1ccc(F)cc1)[C@H](CO)N2 do in these assays?
E-selectin induc: 0; DENV2 CPE: 38*

Results for O=C(c1ccccc1)N1CCN(C(=O)c2ccc3c(c2)OCO3)CC1 ?
E-selectin induc: 0; C2C12 statin: 0; DENV2 CPE: -6

Results for CCNC(=O)C[C@@H]1CC[C@H]2[C@H](COc3ccc(NC(=O)Nc4cccc(OC)c4)cc3C(=O)N2C)O1 ?
E-selectin induc: 0; C2C12 statin: -13; DENV2 CPE: 2

What do the screens show for `C[C@H]1CN([C@@H](C)CO)C(=O)Cc2cc(NS(C)(=O)=O)ccc2O[C@@H]1CN(C)S(=O)(=O)c1ccc(F)cc1`?
E-selectin induc: 7; C2C12 statin: -17; DENV2 CPE: -14

How did CN(C)C(=O)c1ccc(-c2ccc3c(c2)[C@H]2[C@H](CCN2C(=O)C2CC2)[C@@H](CO)N3C)cc1 do in these assays?
E-selectin induc: 0; C2C12 statin: 21; DENV2 CPE: 4

How did C[C@H](NC(=O)[C@H]1[C@H](CO)[C@H]2Cn3c(cccc3=O)[C@H]2N1Cc1cccnc1)c1ccccc1 do in these assays?
E-selectin induc: 0; C2C12 statin: -7; DENV2 CPE: -6

How did C[C@@H]1CN([C@@H](C)CO)C(=O)c2cc(NS(=O)(=O)c3ccccc3)ccc2O[C@@H](C)CCCCO[C@@H]1CN(C)C do in these assays?
E-selectin induc: 1; C2C12 statin: 7; DENV2 CPE: 7

Results for C/C=C/c1ccc([C@H]2[C@@H](CNC(=O)CC3CC3)N(C(C)=O)[C@H]2CO)cc1 ?
E-selectin induc: 0; C2C12 statin: 6; DENV2 CPE: 10

Results for C[C@@H]1CN([C@H](C)CO)C(=O)c2cccc(NS(C)(=O)=O)c2O[C@H]1CN(C)Cc1ccc(Oc2ccccc2)cc1 ?
E-selectin induc: 4; C2C12 statin: -4; DENV2 CPE: 5

Results for Nc1ccc[n+](CC(=O)c2ccccc2)c1 ?
C2C12 statin: -6; DENV2 CPE: -1

How did C=CCNC(=O)c1onc(CSc2ccc(F)c(F)c2)c1C(=O)NCC=C do in these assays?
E-selectin induc: 0; C2C12 statin: -14

How did O=C(c1ccccn1)N1CC[C@@H]2[C@H]1c1cc(Br)ccc1N[C@@H]2CO do in these assays?
E-selectin induc: 1; C2C12 statin: 43; DENV2 CPE: 18

What do the screens show for `C=C(C)Cn1c(CCCNC(=O)C(C)(C)C)nc2ccccc21`?
C2C12 statin: 154*

What do the screens show for `Cc1ccc(NC(=O)N2CCN(c3ccccn3)CC2)cc1`?
C2C12 statin: 92*; DENV2 CPE: -1

Results for CCOc1ccc(N2Nc3n[nH]c(N)c3N2)cc1 ?
C2C12 statin: 3

Results for C[C@H]1CN([C@@H](C)CO)C(=O)Cc2cc(NC(=O)Cc3ccccc3)ccc2O[C@H]1CN(C)Cc1ccncc1 ?
E-selectin induc: 4; C2C12 statin: 16; DENV2 CPE: -5

How did O=S(=O)(N[C@H]1CC[C@H](CCn2cc(-c3cccnc3)nn2)O[C@H]1CO)c1ccccc1 do in these assays?
E-selectin induc: 0; C2C12 statin: -7; DENV2 CPE: -4

What do the screens show for `C[C@@H]1CN([C@H](C)CO)C(=O)Cc2cc(NS(=O)(=O)c3cn(C)cn3)ccc2O[C@@H]1CN(C)Cc1ccc2c(c1)OCO2`?
E-selectin induc: 0; C2C12 statin: 27; DENV2 CPE: -3

Results for C[C@@H]1CCCCO[C@@H](CN(C)S(=O)(=O)c2ccc(F)cc2)[C@@H](C)CN([C@@H](C)CO)C(=O)c2cc(NC(=O)c3ccccc3)ccc2O1 ?
E-selectin induc: 0; DENV2 CPE: 93*

How did CO[C@@H]1CN(C)C(=O)c2ccc(NC(=O)C3CC3)cc2OC[C@@H](C)N(Cc2cccnc2)C[C@@H]1C do in these assays?
E-selectin induc: 0; C2C12 statin: 2; DENV2 CPE: -1

Results for Cn1c(CNC(=O)c2ccco2)nnc1SCC(=O)N1c2ccccc2Sc2ccccc21 ?
C2C12 statin: 93*

What do the screens show for `CCCNS(=O)(=O)c1ccc(OCC(=O)OC)cc1`?
C2C12 statin: 130*

Results for CN(Cc1ccccc1)C(=O)c1ccc(NC(=O)Cc2ccc(NC(=O)C3CCN(C(=O)C4CCC4)CC3)cc2)cc1 ?
E-selectin induc: 0; C2C12 statin: -6; DENV2 CPE: 53*

Results for C[C@@H]1CN([C@H](C)CO)C(=O)Cc2cc(NS(=O)(=O)c3ccc(Cl)cc3)ccc2O[C@@H]1CN(C)Cc1ccc(Cl)c(Cl)c1 ?
E-selectin induc: -1; C2C12 statin: 54; DENV2 CPE: -1

How did FC(F)(F)c1nc2nncn2c2c1CCCCC2 do in these assays?
C2C12 statin: 149*

How did C[C@@H]1CN([C@@H](C)CO)C(=O)c2cc(NS(C)(=O)=O)ccc2O[C@@H](C)CCCCO[C@@H]1CN(C)C(=O)c1ccncc1 do in these assays?
E-selectin induc: 0; DENV2 CPE: -1

How did CCOC(=O)N1CCN(C(=O)Cc2ccsc2)CC1 do in these assays?
C2C12 statin: 110*

How did CCCNC(=O)C[C@H]1CC[C@H]2[C@@H](COc3ccc(NC(=O)Nc4cccc(C)c4)cc3C(=O)N2C)O1 do in these assays?
E-selectin induc: 0; C2C12 statin: 16; DENV2 CPE: 19

What do the screens show for `C[C@H](CO)N1C[C@H](C)[C@H](CN(C)Cc2ccc3c(c2)OCO3)Oc2ccc(NC(=O)C3CCCCC3)cc2CC1=O`?
E-selectin induc: 0; C2C12 statin: 16
